Cl transport mod: KCC2 (human) Cl- transport modulation | 190,000 tested, 2.2% active | Q9H2X9 | KCC2 cells, thallium flux FluoZin-2 fluorescence | B-score of Tl+ flux slope (higher = more flux/activation; lower = inhibition) at 10 µM | AID 1456;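 active = thallium flux slope and its plate-corrected score both differing from the plate sample mean at a set confidence after two filtering rounds, in either direction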;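 also: slope of fluorescence scaled to starting intensity during 10 to 20 s after thallium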
KCNQ1 block: human KCNQ1 channel inhibition; P51787; CHO-K1 KCNQ1, FluxOR thallium flux fluorescence; hits give high values; B-score at 10 µM; 310,000 tested, 1.3% active; AID 2642;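 active = compounds whose thallium flux B-score, printed positive for inhibition, exceeds three library SD while starting fluorescence stays within three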;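 also: channel opened by potassium depolarization with thallium stimulus after 20 min compound exposure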
KCNK3 inh: human KCNK3 channel inhibition, primary screen | O14649 | 340,000 tested, 0.84% active | CHO-KCNK3 thallium flux, FluxOR fluorescence; hits give low values | B-score at 10 µM;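 active = B-score under library mean minus 4 SD, starting fluorescence ratio at most library mean plus 5 SD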;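 also: more negative B-score means stronger inhibition of thallium flux through KCNK3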
KCNK9 inh: inhibitors of human KCNK9 two-pore domain potassium channel; B-score at 10 µM; AID 488922; HEK293 KCNK9, FluxOR thallium flux fluorescence; hits give low values; 310,000 tested, 1.2% active; Q9NPC2;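 active = ratio B-score over 3 SD below the library mean, with starting fluorescence within 5 SD of its mean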;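 also: negative B-score means less thallium flux so channel inhibition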
KCNQ1 pot: potentiates or activates the human KCNQ1 potassium channel; P51787; CHO-K1 KCNQ1, thallium flux FluxOR fluorescence; hits give high values; B-score at 10 µM; 310,000 tested, 0.35% active; AID 2648;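 active = fluorescence ratio B-score, a plate-corrected score, at least three library SD, with initial intensity B-score within 5 SD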
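Schedule – 37 °C overnight plating, 90-min dark dye load, 20-min compound pretreatment · System – stable KCNQ1 CHO-K1 line · Probe or stimulus – thallium- and potassium-containing depolarizing buffer · Measured by – kinetic FluxOR fluorescence, 10 s baseline plus 110 s post-stimulus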
hERG protect: hERG (human) protection from proarrhythmic block | activation (rescue from dofetilide block), less the hit threshold, % at 10 µM | 310,000 tested, 0.51% active | AID 1511 | CHO-hERG, FluxOR thallium flux, dofetilide IC70 present | Q12809;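 active = activation above the mean of controls blocked by dofetilide plus 5 SD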;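 also: thallium influx through hERG after potassium depolarization seen as dye fluorescence rise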
Target sequence (Q12809 whole entry, looked up): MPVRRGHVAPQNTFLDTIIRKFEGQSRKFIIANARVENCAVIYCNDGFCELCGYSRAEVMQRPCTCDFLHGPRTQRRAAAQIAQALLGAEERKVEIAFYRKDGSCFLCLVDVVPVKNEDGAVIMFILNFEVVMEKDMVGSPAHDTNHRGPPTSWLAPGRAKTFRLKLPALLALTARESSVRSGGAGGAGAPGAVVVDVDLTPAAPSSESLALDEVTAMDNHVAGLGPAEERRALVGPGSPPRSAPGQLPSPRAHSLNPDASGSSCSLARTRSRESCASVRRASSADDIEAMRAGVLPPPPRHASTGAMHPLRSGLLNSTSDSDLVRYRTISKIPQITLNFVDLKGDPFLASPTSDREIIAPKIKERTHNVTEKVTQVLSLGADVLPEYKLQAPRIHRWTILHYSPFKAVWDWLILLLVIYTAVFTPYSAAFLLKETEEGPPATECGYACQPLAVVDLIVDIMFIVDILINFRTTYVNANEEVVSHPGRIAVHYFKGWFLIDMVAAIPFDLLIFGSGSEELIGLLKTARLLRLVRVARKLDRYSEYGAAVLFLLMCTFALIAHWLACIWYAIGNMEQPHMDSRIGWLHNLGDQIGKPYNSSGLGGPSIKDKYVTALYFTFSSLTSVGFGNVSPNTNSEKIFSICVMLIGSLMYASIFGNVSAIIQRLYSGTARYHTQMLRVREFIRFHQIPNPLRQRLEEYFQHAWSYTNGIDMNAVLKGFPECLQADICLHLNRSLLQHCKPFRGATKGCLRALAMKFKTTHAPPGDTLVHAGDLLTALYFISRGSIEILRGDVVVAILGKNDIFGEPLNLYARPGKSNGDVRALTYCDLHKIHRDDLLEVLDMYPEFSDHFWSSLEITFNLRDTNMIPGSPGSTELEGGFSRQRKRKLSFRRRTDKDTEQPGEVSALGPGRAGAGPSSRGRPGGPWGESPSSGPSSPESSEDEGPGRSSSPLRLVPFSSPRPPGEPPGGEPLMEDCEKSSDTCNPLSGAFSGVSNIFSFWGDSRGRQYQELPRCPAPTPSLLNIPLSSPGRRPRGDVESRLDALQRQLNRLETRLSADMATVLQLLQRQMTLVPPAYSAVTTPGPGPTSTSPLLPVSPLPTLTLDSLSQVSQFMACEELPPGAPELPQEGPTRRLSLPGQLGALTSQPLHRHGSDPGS
* hit, by the source's call; i = inactive; nt = no result shown. Sampled rows, rich in hits. Any-hit rate of the full collection: about 4.1%.

SMILES | Cl transport mod | KCNQ1 block | KCNK3 inh | KCNK9 inh | KCNQ1 pot | hERG protect
Cc1c(NC(=S)NC(=O)c2ccco2)c(=O)n(-c2ccccc2)n1C | 0.0227 | i | i | i | i | 0.0
Cn1c(=O)c2c(SCC(=O)Nc3ccccc3F)nc(C3CC3)nc2n(C)c1=O | nt | i | i | i | i | -10.2
Cc1ccc([N+](=O)[O-])cc1S(=O)(=O)N1CCCCC1C(=O)O (centres undefined) | -0.156 | i | i | i | i | -9.6
Cc1c(C(=O)Nc2ccccc2)csc1-c1ccccc1 | 0.775 | i | i | i | i | -7.5
CCOC(=O)C1C(=O)C=C(c2ccc([N+](=O)[O-])cc2)CC1c1ccccc1 (centres undefined) | -0.438 | 6* | i | i | i | -16.5
CN(C)CCCNc1c2ccccc2nc2ccccc12 | nt | i | i | i | i | -7.5
CCOC(=O)C1=C(C)N=C2SCCC(=O)N2[C@@H]1/C=C/c1ccccc1 | 0.591 | i | i | i | i | -9.8
COc1ccc(-c2nc3ccccc3nc2-c2ccccc2)cc1 | -0.127 | i | i | i | i | -5.2
COc1ccc(C2c3ccsc3CCN2C(C)=O)cc1 (centres undefined) | -0.467 | i | i | i | i | -13.3
O=C(Cc1csc(Nc2nc(=S)[nH]c3ccccc23)n1)NCc1ccc(Cl)cc1 | 5.88* | i | i | i | i | -13.3
COc1cc(C(=O)Nc2nncs2)cc(OC)c1OC | 0.56 | i | i | i | i | -23.0
CC(C)CN(C(=O)C1CCCC1)C1CCS(=O)(=O)C1 (centres undefined) | nt | i | i | i | i | -4.9
COc1ccc(/C=C/C(=O)N2c3ccccc3Sc3ccc(C(F)(F)F)cc32)cc1 | -0.0445 | i | i | -7.26* | i | -10.8
Cc1cccc(N2CCN(CC(O)COc3ccccc3)CC2)c1 (centres undefined) | nt | nt | i | nt | nt | nt
Cc1cc(C)c(S(=O)(=O)c2ccccc2F)c(=O)[nH]1 | nt | i | i | i | i | -4.8
CCNc1ccc2noc3c2c1C(=O)c1ccccc1-3 | -1.33 | 6* | i | i | i | -30.0
Cc1ccc(C(=O)Nn2c(N)c(S(=O)(=O)c3ccc(C)cc3)c3nc4ccccc4nc32)cc1 | 0.192 | i | i | i | i | -10.6
O=C(COC(=O)CCc1nc2ccccc2c(=O)[nH]1)NCc1ccc(F)cc1 | -0.894 | i | i | i | i | -15.6
Cc1ccccc1OCCC(=O)OCC(=O)N1c2ccccc2NC(=O)C1(C)C | nt | i | i | i | i | -6.2
CN(C)S(=O)(=O)c1ccc(C(=O)OCC(=O)Nc2cccnc2Cl)cc1 | 0.358 | i | i | i | i | -11.2
CCn1cc(C(=O)N[C@H](C(=O)NCCCn2ccnc2)C(C)C)c(=O)c2cc3c(cc21)OCO3 | nt | i | i | i | i | -7.6
CCN1c2ccccc2-c2nc3ccccc3n2C1c1ccccn1 (centres undefined) | -1.75 | i | -10.2* | i | i | -9.0
COc1cc(C2(c3ccc(O)c(OC)c3)C(=O)Nc3c(C)cc(Br)cc32)ccc1O | nt | i | i | i | 9* | -9.1
COC(=O)NC(=S)Nc1ccc(Oc2ccc(Cl)cc2Cl)c(Cl)c1 | 10.8* | i | i | i | 16* | -3.0
COC(=O)c1cc(NC(=O)c2cc(-c3ccc(C(F)(F)F)cc3)oc2C(F)(F)F)ccc1N1CCOCC1 | -0.545 | 8* | i | i | i | 1.9
SMILES | Cl transport mod | KCNQ1 block | KCNK3 inh | KCNK9 inh | KCNQ1 pot | hERG protect
COc1cccc(/C=C2\SC(=O)N(CC(=O)NCCCn3ccnc3)C2=O)c1 | nt | i | i | i | i | -7.3
Cc1nn(C(C)C(=O)N/N=C/c2ccc(N(C)C)cc2)c(C)c1[N+](=O)[O-] (centres undefined) | -0.342 | i | i | -7.86* | i | 0.3
COc1cccc(NC(=O)c2cncs2)c1 | nt | i | i | i | 14* | 5.0*
Cc1ccc(CNC(=O)CNS(=O)(=O)c2ccc(Br)s2)cc1 | nt | i | i | i | i | -3.5
OCCCn1c(C2CCCN2c2nc(-c3ccc(Cl)cc3)cs2)nc2cc(C(F)(F)F)ccc21 (centres undefined) | nt | i | i | i | i | -2.4
CCn1c(SCC(N)=O)nc2c(c1=O)C1(CCCC1)Cc1ccccc1-2 | 3.61* | i | i | -6.7* | i | -4.4
NC(=O)NC(=O)COC(=O)c1ccc(Cl)c(S(=O)(=O)N(Cc2ccccc2)c2ccc(Cl)cc2)c1 | -0.666 | i | i | i | i | -9.5
CC1(C)CCC(=O)N2CC[C@H]3C[C@H](OC(=O)Nc4ccc5c(c4)OCO5)C[C@@H]1[C@H]32 | nt | i | i | -8.04* | i | -8.8
CC(C)[C@H](NC(=O)OCc1ccccc1)C(=O)OCC(=O)Nc1ccc(N2CCOCC2)cc1 | nt | i | i | i | i | -17.6
CCc1nonc1NC(=O)COc1ccc(Cl)c(C)c1 | nt | 6* | i | i | i | -9.3
CCN1CCN(Cc2cc(=O)oc3cc4c(cc23)CCC4)CC1 | nt | 8* | i | i | i | -25.0
Cc1ccc(C(=O)O)cc1N=Cc1cc(Br)cc(Br)c1O | 0.0186 | i | i | i | i | -21.7
Cc1ccc(NC(=S)NC(=O)c2sc3ccccc3c2Cl)c(C(=O)O)c1 | 60.2* | i | nt | i | 9* | 8.6*
CC(C)c1ccc(NC(=O)C(c2ccccc2)N(Cc2ccco2)C(=O)CC2NC(=O)NC2=O)cc1 (centres undefined) | -0.188 | 8* | i | i | i | -9.7
CCCNCC1C(Oc2ccc(Cl)cc2Cl)C(=O)N1c1cccc(C)c1C (centres undefined) | 0.0841 | i | i | -6.74* | i | -19.4
O=C(CSc1nc2ccccc2s1)N1N=C(c2cccs2)CC1c1ccc(F)cc1 (centres undefined) | -0.957 | i | i | -6.86* | i | -9.9
Cc1ccc(C2(C)NC(=O)N(CC(=O)N3CCN(S(=O)(=O)c4cccs4)CC3)C2=O)cc1 (centres undefined) | nt | i | i | i | i | -11.7
CCCC(=O)Nc1ccc(OCC(O)CNC(C)C)c(C(C)=O)c1 (centres undefined) | 0.95 | i | i | i | 9* | -8.6
COc1cccc(-c2nc3ccccc3c(=O)o2)c1 | 0.142 | i | i | i | i | -14.1
O=C(CSc1nc2nc(-c3cccs3)cc(C(F)(F)F)c2c(=O)[nH]1)Nc1ccc(F)c(F)c1 | -1.89 | 7* | i | i | i | -15.1
O=C(Nc1cccc([N+](=O)[O-])c1)Nc1cccc([N+](=O)[O-])c1 | 0.725 | 8* | i | i | i | -21.9
Cc1ccc(S(=O)(=O)Nc2cccc3ncccc23)s1 | 52.1* | i | i | i | i | -3.5
CCCCN(CC)C(=O)c1cc2cc3ccc(OC)cc3nc2o1 | -0.0919 | i | i | -6.74* | i | -10.5
COc1ccc(CNC(=O)Cc2csc(Nc3nc(=S)[nH]c4ccccc34)n2)cc1 | 7* | i | i | i | i | -17.1
C=CCN(CC=C)S(=O)(=O)c1ccc(NC(=S)NC(=O)c2ccco2)cc1 | 8.14* | i | i | i | i | -2.2

High-throughput results deposited in PubChem BioAssay by several laboratories.
